For 17 compounds, IC50 and inhibition results are on record in ChEMBL document CHEMBL1135243, “Evaluation of morphogenic regulatory activity of farnesoic acid and its derivatives against Candida albicans dimorphism” (Bioorg Med Chem Lett, 2002).

The subject of experiment [1] is Candida albicans. The experiment in a line: In vitro inhibition of yeast-to-hypha transition in candida albicans. It is filed as functional, organism-based.
Experiment [2] has as its system Candida albicans. The experiment can be described thus: In vitro inhibition of yeast cell growth of candida albicans. It counts as functional, organism-based.
Experiment [3] has as its system Candida albicans. The experiment can be described thus: In vitro inhibition of yeast-to-hypha transition in candida albicans; No inhibition. It is filed as functional, organism-based.
Experiment [4] concerns Candida albicans. The experiment in a line: In vitro inhibition of yeast cell growth of candida albicans; No inhibition. It counts as functional, organism-based.
For experiment [5], the system named is Candida albicans. The experiment can be described thus: In vitro inhibition of yeast cell growth of candida albicans at a concentration of 100 ug/mL. It is filed as functional.
For experiment [6], the system named is Candida albicans. The experiment in a line: In vitro inhibition of yeast-to-hypha transition in candida albicans at a concentration of 100 ug/mL. It counts as functional. The method, boiled down:
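C. albicans ATCC 10231 grown 48 h at 30 °C in YPD, washed twice in sterile water. DMSO stocks diluted in glucose salts (GS) medium, final DMSO below 0.5%. Cells at 10^5 cells/mL in GS with compound, 4 h at 37 °C. Yeast vs hypha (germ tube) percentages counted microscopically on 200 cells from triplicate dishes, relative to 0.5% DMSO control. Highest concentration tested.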

≈ marks a conversion by molar mass, not a printed value. Where only a bound is given, the exact number is not on record here.

Turning to `CC(C)=CCC/C(C)=C/CC/C(C)=C/C(N)=O`, the IC50 in experiment [1] is 20.7 µg/mL (≈ 88 µM); in experiment [2] it was 26.3 µg/mL (≈ 112 µM).

Consider `CC(C)=CCC/C(C)=C/CC/C(C)=C/COC(=O)/C=C(\C)CC/C=C(\C)CCC=C(C)C`, for which the IC50 in experiment [3] and in experiment [4] was above 100 µg/mL in each case.

Consider `C=CCOC(=O)/C=C(\C)CC/C=C(\C)CCC=C(C)C`, for which the IC50 in experiment [3] and in experiment [4] was above 100 µg/mL in each case.

Consider `CC(C)=CCC/C(C)=C/CC/C(C)=C/C(=O)N1CCOCC1`, for which the half-maximal inhibitory concentration (IC50) in experiment [1] was 41 µg/mL (≈ 134 µM); in experiment [2], 87.5 µg/mL (≈ 286 µM).

In experiment [3], `CC(C)=CCC/C(C)=C/C(=O)O` yielded an IC50 above 100 µg/mL. Besides, in experiment [5], at 100 µg/mL the inhibition was 57%.

In experiment [4], `CC(C)=CCC/C(C)=C/CC/C(C)=C\C(=O)O` gave an IC50 above 100 µg/mL. In experiment [6], the inhibition at 100 µg/mL was 18%.

On to `CC(C)=CCC/C(C)=C/CC/C(C)=C/C(=O)N(C)C`, for which the IC50 is 16.9 µg/mL (≈ 64.3 µM) in experiment [1] and 43.7 µg/mL (≈ 166 µM) in experiment [2].

As to `COC(=O)/C=C(\C)CC/C=C(\C)CCC=C(C)C`, the half-inhibitory concentration (IC50) in experiment [3] and in experiment [4] was above 100 µg/mL throughout.

Regarding `C=CCNC(=O)/C=C(\C)CC/C=C(\C)CCC=C(C)C`, the IC50 in experiment [3] and in experiment [4] was above 100 µg/mL each time.

For `CC(C)=CCC/C(C)=C/CC/C(C)=C/C(=O)OC/C=C(\C)CCC=C(C)C`, the half-maximal inhibitory concentration (IC50) in experiment [3] and in experiment [4] was above 100 µg/mL in each case.

For `CC(C)=CCC/C(C)=C/CC/C(C)=C/C(=O)OCC=C(C)C`, the half-inhibitory concentration (IC50) in experiment [3] and in experiment [4] was above 100 µg/mL throughout.

On to `CNC(=O)/C=C(\C)CC/C=C(\C)CCC=C(C)C`, for which the IC50 in experiment [3] and in experiment [4] was above 100 µg/mL throughout.

With `CC(C)=CCC/C(C)=C/CC/C(C)=C/C(=O)OC/C=C/c1ccccc1`, the IC50 in experiment [3] and in experiment [4] was above 100 µg/mL each time.

On to `CC(C)=CCC/C(C)=C/CC/C(C)=C/C(=O)O`, for which the results for the IC50 in experiment [1] and in experiment [4] were 4.56 µg/mL (≈ 19.3 µM) and above 100 µg/mL, respectively.

As for `CC(C)=CCC/C(C)=C/CC/C(C)=C/C(=O)OCc1ccccc1`, the IC50 in experiment [3] and in experiment [4] was above 100 µg/mL throughout.

Compound `CC(C)=CCC/C(C)=C/CC/C(C)=C/CO` [FARNESOL] had a 50% inhibitory concentration (IC50) in experiment [1] of 2.82 µg/mL (≈ 12.7 µM). The compound also displayed an inhibition at 100 µg/mL in experiment [5] of 35%.

As for `CC(C)=CCC/C(C)=C/CC/C(C)=C/CC/C(C)=C/C(=O)O` [GERANYLGERANOIC ACID], the half-maximal inhibitory concentration (IC50) in experiment [3] and in experiment [4] was above 100 µg/mL each time.
